ChEMBL document CHEMBL1130067, “Pyridazinodiazepines as a high-affinity, P2-P3 peptidomimetic class of interleukin-1 beta-converting enzyme inhibitor” (J Med Chem, 1997)
Peptide text beside a SMILES is read from it. * marks the point of attachment. Cbz = O=C(OCc1ccccc1)*

Target: T1, Caspase-1 (Homo sapiens, UniProt P29466)
T1 sequence (P29466 whole entry): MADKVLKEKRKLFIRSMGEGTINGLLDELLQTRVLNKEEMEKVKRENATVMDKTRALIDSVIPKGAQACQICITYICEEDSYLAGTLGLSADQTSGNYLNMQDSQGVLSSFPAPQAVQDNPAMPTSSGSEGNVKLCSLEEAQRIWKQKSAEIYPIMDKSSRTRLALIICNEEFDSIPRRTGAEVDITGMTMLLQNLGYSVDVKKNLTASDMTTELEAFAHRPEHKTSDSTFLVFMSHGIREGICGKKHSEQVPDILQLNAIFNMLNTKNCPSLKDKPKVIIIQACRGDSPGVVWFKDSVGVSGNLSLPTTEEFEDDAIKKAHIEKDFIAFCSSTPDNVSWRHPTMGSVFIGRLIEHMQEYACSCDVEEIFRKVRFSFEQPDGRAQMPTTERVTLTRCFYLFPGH
Assay: Reversible Inhibition constants against IL-1 beta converting enzyme (ICE)
Summary of the method: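 Fluorescence progress curves are recorded at 37 °C over 30 min. Ki for reversible inhibitors is derived by a method from a cited reference. Determinations are in triplicate, standard error <10%.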

Row | Ki | Structure (SMILES)
1 | 1 nM | O=C[C@H](CC(=O)O)NC(=O)[C@@H]1CCCN2C(=O)CC[C@H](NC(=O)c3ccc(OCC(=O)O)cc3)C(=O)N12
2 | 5 nM | O=C[C@H](CC(=O)O)NC(=O)[C@@H]1CCCN2C(=O)CC[C@H](NC(=O)c3ccccc3)C(=O)N12
3 | 15 nM | CC(C)[C@H](NC(=O)OCc1ccccc1)C(=O)N[C@@H](C)C(=O)N[C@@H](CC(=O)O)C(=O)O (Cbz-Val-Ala-Asp-OH)
4 | 25 nM | O=C[C@H](CC(=O)O)NC(=O)[C@@H]1CCCN2C(=O)CC[C@H](NC(=O)OCc3ccccc3)C(=O)N12

Species on record: Homo sapiens
Assay: Inhibitory concentration against IL1-beta production in human monocytes
Assay type: functional

Row | IC50 | Structure (SMILES)
5 | 1000 nM | O=C[C@H](CC(=O)O)NC(=O)[C@@H]1CCCN2C(=O)CC[C@H](NC(=O)c3ccccc3)C(=O)N12

Target: T2, Caspase-1 (Homo sapiens) (UniProt P29466)
T2 sequence (whole entry): T1 sequence (P29466 whole entry)
Assay: Second order rate constants were tested for inhibition of IL-1 beta converting enzyme (ICE)
Summary of the method: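 Fluorogenic progress-curve assay: ICE in 10 mM HEPES pH 7.5, 25% glycerol, 1 mM DTT, with 10 µM Suc-Tyr-Val-Ala-Asp-AMC; read at 37 °C over 30 min. Inactivation rates are taken from nonlinear progress curves by the Tian–Tsou method, giving second-order rate constants. Determinations are in triplicate, standard error <10%.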

Row | K obs / 1 | Structure (SMILES)
6 | 425000 M⁻¹ s⁻¹ | O=C(O)C[C@H](NC(=O)[C@@H]1CCCN2C(=O)CC[C@H](NC(=O)c3ccc(CN4CCOCC4)cc3)C(=O)N12)C(=O)COC(=O)c1c(Cl)cccc1Cl
7 | 162000 M⁻¹ s⁻¹ | CN(C)Cc1ccc(C(=O)N[C@H]2CCC(=O)N3CCC[C@@H](C(=O)N[C@@H](CC(=O)O)C(=O)COc4cc(C(F)(F)F)nn4-c4ccc(Cl)cc4)N3C2=O)cc1
8 | 310000 M⁻¹ s⁻¹ | O=C(O)C[C@H](NC(=O)Cn1c(-c2ccc(F)cc2)ncc(NC(=O)OCc2ccccc2)c1=O)C(=O)COc1cc(C(F)(F)F)nn1-c1ccc(Cl)cc1
9 | 340000 M⁻¹ s⁻¹ | Cc1nccn1Cc1ccc(C(=O)N[C@H]2CCC(=O)N3CCC[C@@H](C(=O)N[C@@H](CC(=O)O)C(=O)COC(=O)c4c(Cl)cccc4Cl)N3C2=O)cc1
10 | 437000 M⁻¹ s⁻¹ | O=C(O)C[C@H](NC(=O)[C@@H]1CCCN2C(=O)CC[C@H](NC(=O)OCc3ccccc3)C(=O)N12)C(=O)COc1cc(C(F)(F)F)nn1-c1ccc(Cl)cc1
11 | 800000 M⁻¹ s⁻¹ | CSc1ccc(C(=O)N[C@H](C(=O)N[C@@H](C)C(=O)N[C@@H](CC(=O)O)C(=O)COc2cc(C(F)(F)F)nn2-c2ccccc2)C(C)C)cc1
12 | 268000 M⁻¹ s⁻¹ | O=C(O)C[C@H](NC(=O)Cn1c(-c2ccc(F)cc2)ncc(NC(=O)OCc2ccccc2)c1=O)C(=O)COC(=O)c1c(Cl)cccc1Cl
13 | 432000 M⁻¹ s⁻¹ | CC(C)[C@H](NC(=O)OCc1ccccc1)C(=O)N[C@@H](C)C(=O)N[C@@H](CC(=O)O)C(=O)COC(=O)c1c(Cl)cccc1Cl
14 | 110000 M⁻¹ s⁻¹ | CSc1ccc(C(=O)Nc2cnc(-c3ccc(F)cc3)n(CC(=O)N[C@@H](CC(=O)O)C(=O)COc3cc(C(F)(F)F)nn3-c3ccc(Cl)cc3)c2=O)cc1
15 | 114000 M⁻¹ s⁻¹ | O=C(O)C[C@H](NC(=O)CN1C(=O)[C@@H](NC(=O)OCc2ccccc2)COc2ccccc21)C(=O)COc1cc(C(F)(F)F)nn1-c1ccc(Cl)cc1
16 | 186000 M⁻¹ s⁻¹ | CC(C)[C@H](NC(=O)c1ccc(CN2CCOCC2)cc1)C(=O)N[C@@H](C)C(=O)N[C@@H](CC(=O)O)C(=O)COc1cc(C(F)(F)F)nn1-c1ccccc1
17 | 31800 M⁻¹ s⁻¹ | C[C@@H](C(=O)N[C@@H](CC(=O)O)C(=O)COc1cc(C(F)(F)F)nn1-c1ccccc1)N1CC[C@H](NC(=O)OCc2ccccc2)C1=O
18 | 572000 M⁻¹ s⁻¹ | O=C(O)C[C@H](NC(=O)[C@@H]1CCCN2C(=O)CC[C@H](NC(=O)OCc3ccccc3)C(=O)N12)C(=O)COC(=O)c1c(Cl)cccc1Cl
19 | 413000 M⁻¹ s⁻¹ | O=C(O)C[C@H](NC(=O)[C@@H]1CCCN2C(=O)CC[C@H](NC(=O)OCc3ccccc3)C(=O)N12)C(=O)COc1cc(C(F)(F)F)nn1-c1ccccc1
20 | 1.22e+06 M⁻¹ s⁻¹ | O=C(O)CSc1ccc(C(=O)N[C@H]2CCC(=O)N3CCC[C@@H](C(=O)N[C@@H](CC(=O)O)C(=O)COc4cc(C(F)(F)F)nn4-c4ccc(Cl)cc4)N3C2=O)cc1
21 | 340000 M⁻¹ s⁻¹ | CC(C)[C@H](NC(=O)OCc1ccccc1)C(=O)N[C@@H](C)C(=O)N[C@@H](CC(=O)O)C(=O)COc1cc(C(F)(F)F)nn1-c1ccc(Cl)cc1
22 | 210000 M⁻¹ s⁻¹ | CN1CCN(Cc2ccc(C(=O)N[C@H]3CCC(=O)N4CCC[C@@H](C(=O)N[C@@H](CC(=O)O)C(=O)COC(=O)c5c(Cl)cccc5Cl)N4C3=O)cc2)CC1
23 | 44000 M⁻¹ s⁻¹ | O=C(O)C[C@H](NC(=O)CN1C(=O)[C@@H](NC(=O)OCc2ccccc2)COc2ccccc21)C(=O)COC(=O)c1c(Cl)cccc1Cl
24 | 800000 M⁻¹ s⁻¹ | O=C(O)CCCc1ccc(C(=O)N[C@H]2CCC(=O)N3CCC[C@@H](C(=O)N[C@@H](CC(=O)O)C(=O)COc4cc(C(F)(F)F)nn4-c4ccc(Cl)cc4)N3C2=O)cc1
25 | 200000 M⁻¹ s⁻¹ | CC(C)[C@H](NC(=O)c1ccc(CN2CCN(C)CC2)cc1)C(=O)N[C@@H](C)C(=O)N[C@@H](CC(=O)O)C(=O)COc1cc(C(F)(F)F)nn1-c1ccc(Cl)cc1
26 | 42000 M⁻¹ s⁻¹ | O=C(O)C[C@H](NC(=O)[C@@H]1CS[C@H]2CC[C@H](NC(=O)OCc3ccccc3)C(=O)N21)C(=O)COc1cc(C(F)(F)F)nn1-c1ccccc1
